The structures appear in SMILES notation. Active and inactive are the calls of the source. The rule behind the calls is not given here.

The source of these data is ChEMBL document CHEMBL1221389, “Fluorescent schweinfurthin B and F analogs with anti-proliferative activity” (2010).

Assay [1] has as its system SF-295. The experiment in a line: Cytotoxicity against human SF295 cells after 44 hrs by MTT assay. The format is functional. As to conditions: SF-295, 44 h, read-out: ED50 (the source's name). Put shortly:
(§1)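 Exposure to compound lasted 44 h. SF-295 cells were kept in RPMI 1640 and A549 cells in F-12, each with 10% FBS, antibiotics and L-glutamine, at 37 °C and 5% CO2. Medium was then replaced with MTT-containing medium (phenol red-free RPMI for SF-295, F-12 for A549) up to 48 h total. Cells were solubilized overnight at room temperature in HCl/Triton X-100/isopropanol stop solution, and absorbance was read at 540 and 650 nm. ED50 was derived from the dose-response.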
(In general: Formazan colour is commonly taken as a measure of viable cells.)

Assay [2] deals with A549. The experiment in a line: Cytotoxicity against human A549 cells after 44 hrs by MTT assay. The format is functional. Particulars: A549, 44 h, read-out: ED50 (the source's name). A digest of the protocol: as §1
In assay [3] the test system is SF-295. As to the kind of experiment: Cellular uptake in human SF295 cells assessed as perinuclear localization at 500 nM after 24 hrs by fluorescence microscopy. The format is functional, cell-based. A digest of the protocol:
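SF-295 glioma cells, from NCI, grown in RPMI 1640 with 10% FBS, amphotericin B, penicillin/streptomycin and L-glutamine at 37 °C, 5% CO2. Plated on coverslips and exposed to compound at 500 nM for 24 h at about 45% confluency. Then washed three times in PBS, fixed in 4% formaldehyde for 15 min, nuclei stained with DAPI, and compound fluorescence imaged.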

On to `COc1ccc(/C=C/c2cc(O)c(/C=C/c3ccc(N)cc3)c(OC)c2)cc1OC`, for which the values for the EC50 in assay [1] and in assay [2] were greater than 1000 nM and greater than 10000 nM, respectively.

Turning to `COc1cc(/C=C/c2cc3c(c(OC)c2)O[C@]2(C)C[C@@H](O)[C@@H](O)C(C)(C)[C@H]2C3)cc(O)c1/C=C/c1ccc(N)cc1`, the EC50 in assay [1] worked out at 20 nM; in assay [2], 3200 nM.

With `COc1cc(/C=C/c2cc3c(c(OC)c2)O[C@]2(C)CC[C@@H](O)C(C)(C)[C@H]2C3)cc(O)c1/C=C/c1ccc([N+](=O)[O-])cc1`, the EC50 in assay [1] came to 100 nM; in assay [2], 2700 nM. For the same compound, in assay [3], the outcome was Active.

For `COc1ccc(/C=C/c2cc(O)c(/C=C/c3ccc([N+](=O)[O-])cc3)c(OC)c2)cc1OC`, the EC50 is greater than 1000 nM in assay [1] and greater than 10000 nM in assay [2].

`COc1cc(/C=C/c2cc(O)c(/C=C/c3ccc([N+](=O)[O-])cc3)c(O)c2)cc2c1O[C@]1(C)CC[C@@H](O)C(C)(C)[C@H]1C2`: the EC50 was found to be 50 nM in assay [1] and 800 nM in assay [2].

For the compound `COc1cc(/C=C/c2cc3c(c(OC)c2)O[C@]2(C)C[C@@H](O)[C@@H](O)C(C)(C)[C@H]2C3)cc(O)c1/C=C/c1ccc([N+](=O)[O-])cc1`, the EC50 came to 40 nM in assay [1] and 700 nM in assay [2].

In the case of `COc1cc(/C=C/c2cc3c(c(OC)c2)O[C@]2(C)CC[C@@H](O)C(C)(C)[C@H]2C3)cc(O)c1/C=C/c1ccc(N)cc1`, the EC50 in assay [1] came out at 400 nM; in assay [2] it was 3000 nM.
